# Source: PubChem BioAssay AID449754 (Broad Institute, 2010)
# Inconclusive results are not listed. Activity calls are given as the source filed them.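 The calls were made as follows: active = compounds whose fitted caspase activation AC50 is no more than tenfold above the top tested dose; inconclusive = flat fit with 30 to 70% activity, or a failed fit; inactive = the rest.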
# System: MEF Bax/Bak KO A1-BIM, caspase-Glo luminescence, 3 h
# Assay: caspase signal in Bax-Bak null A1-BIM cells – cell-based, Bax-Bak knockout MEF, A1-2A-BIM, luminescence, counter-screen for A1 inhibitor project, dose response (AID 449754);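 also: counterscreen where caspase activation signals off-target toxicity not A1 inhibition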
# Outline: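 Material: A1-2A-BIM MEFs lacking Bax and Bak / Buffer or medium: RPMI-1640, 10% FBS / Compound: 100 nL pinned compound per well / Timing: 3 h compound at 37 °C, 1 h detection at RT / Technique: CaspaseGlo luminescence, reagent diluted 1:1 in 50 mM HEPES / Read-out basis: caspase activity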
row,Structure (SMILES),AC50
1,COc1cccc(C(=O)C(C#N)=C(SC)SC)c1,> 35 µM (inactive)
2,CN(C)CCCN(C(=O)c1ccc(S(=O)(=O)N2CCc3ccccc3C2)cc1)c1nc2ccc(F)cc2s1,> 35 µM (inactive)
3,O=C(Nc1ccc(O)c2c(=O)cc(-c3cccc(Cl)c3)oc12)c1cccc(Cl)c1,> 35 µM (inactive)
4,Nc1nc(F)nc2c1ncn2[C@@H]1O[C@H](CO)[C@@H](O)[C@H]1O,> 35 µM (inactive)
5,CCOCCCNC(=O)c1ccc2c(c1)N=C(CC)c1cc(Br)ccc1S2,> 35 µM (inactive)
6,CCc1ccc(Oc2coc3cc(OCC(=O)Nc4cc(C)ccc4C)ccc3c2=O)cc1,> 35 µM (inactive)
7,CN(C)CCCN(C(=O)c1cc2cc([N+](=O)[O-])ccc2s1)c1nc2cc3c(cc2s1)OCCO3,> 35 µM (inactive)
8,Cc1ccc(CS(=O)(=O)c2ncc(Cl)c(C(=O)Nc3nnc(C(C)C)s3)n2)cc1,> 35 µM (inactive)
9,Cc1ccc(NC(=O)c2cc(N3C(=O)C=CC3=O)ccc2N2CCOCC2)cc1Cl,> 35 µM (inactive)
10,CC(C)(C)C1CCc2onc(C(=O)Nc3cccc(O)c3)c2C1 (centres undefined),> 35 µM (inactive)
11,Cc1occc1-c1nnc(SCC(=O)NCCc2ccccc2)n1Cc1ccccc1,> 35 µM (inactive)
12,CC1=NNC(=O)/C1=C\c1cn(-c2ccccc2)nc1-c1ccccc1,11 µM
13,CCOC(=O)c1sc(NC(=O)CSc2nc(C)cc(C)c2C#N)c(C#N)c1C,> 35 µM (inactive)
14,Cc1ccc(N(Cc2cc(=O)[nH]c3ccccc23)C(=O)CCl)cc1,> 35 µM (inactive)
15,COc1ccc2c(c1)[nH]c1c(=O)n(/N=C/C3C(C)C=C(C)CC3C)c(=O)[nH]c12 (centres undefined),> 35 µM (inactive)
16,CCOc1ccc(N2C(=O)/C(=C\c3ccc(O)c(OC)c3)S(=O)(=O)C2c2cccc([N+](=O)[O-])c2)cc1 (centres undefined),> 35 µM (inactive)
17,CCSc1nnc(NC(=O)c2nc(S(=O)(=O)Cc3ccc(F)cc3)ncc2Cl)s1,> 35 µM (inactive)
18,O=C1/C(=C\c2c(NCCOCCO)nc3ccccn3c2=O)SC(=S)N1Cc1ccco1,> 35 µM (inactive)
19,COc1ccc(-c2ccc3c(c2)S(=O)(=O)c2cccc(C(=O)NC[C@@H]4CCCO4)c2C3=O)cc1OC,> 35 µM (inactive)
20,CCc1ccc2nc(N(CCCN(C)C)C(=O)c3ccc(S(=O)(=O)N4CCc5ccccc5C4)cc3)sc2c1,> 35 µM (inactive)
21,CC(=O)Nc1sc(N/N=C\c2cccc(Cl)c2)nc1-c1cccs1,> 35 µM (inactive)
22,CCOC(=O)N1C(=O)[C@@](c2ccc(Cl)cc2)(C(C)C)N1C(=O)OCC,35.1 µM

row,Structure (SMILES),AC50
1,Cc1ccc2c(c1)C(=O)C(=O)N2Cc1ccc(Br)cc1,> 35 µM (inactive)
2,COc1ccc(C2Nc3ccc4ccccc4c3-c3c2c(=O)oc2ccccc32)cc1 (centres undefined),18.7 µM
3,COC(=O)[C@@]1(C)CC[C@]2(C)CC[C@@]3(C)C(=CC(=O)C4[C@@]5(C)CC[C@H](O)C(C)(C)[C@@H]5CC[C@]43C)[C@H]2C1 (some centres undefined),> 35 µM (inactive)
4,COc1ccc(Oc2cc(NC(=O)c3nn(C)cc3[N+](=O)[O-])cc([N+](=O)[O-])c2)cc1,> 35 µM (inactive)
5,COc1cc(/C=C(/C#N)c2nc3ccccc3[nH]2)ccc1OCC(=O)Nc1ccccc1C(C)C,> 35 µM (inactive)
6,COc1cc2c(-c3ccccc3)c(C)oc2cc1/C=N/NC(N)=S,> 35 µM (inactive)
7,CCc1cc2c(=O)c(-c3cnn(-c4ccccc4)c3)c(C)oc2cc1OCC(=O)Nc1cccc(C)c1,> 35 µM (inactive)
8,O=c1c(Cl)c(Cl)cnn1Cc1ccccc1Cl,> 35 µM (inactive)
9,Cc1ccc2nc(N(CCCN(C)C)C(=O)c3ccc(S(=O)(=O)N4CCc5ccccc5C4)cc3)sc2c1,> 35 µM (inactive)
10,Cc1ccc(C)c(S(=O)(=O)NCC(=O)Nc2sc3c(c2C(N)=O)CCC(C)C3)c1 (centres undefined),> 35 µM (inactive)
11,CC(C)(C)c1ccc(C(=O)Nc2ccc(O)c3c(=O)cc(-c4cccc(Cl)c4)oc23)cc1,> 35 µM (inactive)
12,O=C(c1ccc(COc2ccc3ccccc3c2)o1)N1N=C(C(F)F)CC1(O)C(F)F (centres undefined),> 35 µM (inactive)
13,COc1ccc(C2CC(c3c(O)cc(C)oc3=O)=NCCS2)c(OC)c1 (centres undefined),> 35 µM (inactive)
14,Cc1cc(=O)[nH]c(SCC(=O)Nc2ccc(Br)cc2)c1C#N,> 35 µM (inactive)
15,Cc1ccc2c(c1)c(C1=c3ccccc3=NC1=O)c(O)n2C,> 35 µM (inactive)
16,COc1ccc(-c2c(C#N)c(N)nc(Sc3ccc(Cl)cc3)c2C#N)cc1,> 35 µM (inactive)
17,CCOC(=O)C(C(=O)OCC)c1cc(Br)c2noc3c2c1C(=O)c1ccccc1-3,> 35 µM (inactive)
18,N#Cc1cccnc1N1CCN(C(=O)c2cccc3c2C(=O)c2ccc(-c4ccc(Cl)c(C(F)(F)F)c4)cc2S3(=O)=O)CC1,> 35 µM (inactive)
19,CCc1nn(-c2cc(Oc3cccc4ccccc34)nc(-c3ccccc3)n2)c(N)c1C#N,> 35 µM (inactive)
20,COc1ccc(OC)c(NC(=O)c2cc(-c3cc(C)ccc3O)n[nH]2)c1,> 35 µM (inactive)
21,COc1cc(CN2CCN(c3cc(C)ccc3C)CC2)ccc1O,> 35 µM (inactive)
22,CCN(C(=O)CCN1C(=O)c2ccccc2S1(=O)=O)c1ccccc1,> 35 µM (inactive)

row,Structure (SMILES),AC50
1,COc1cc(NC(=O)c2ccccc2F)ccc1NC(=O)c1cc2ccccc2o1,> 35 µM (inactive)
2,O=C(CCl)N=c1sccn1Cc1ccccc1Cl,> 35 µM (inactive)
3,COc1ccc(-c2oc(=O)c3cc(OC)c(OC)cc3c2/C=C/c2cccc([N+](=O)[O-])c2)cc1,> 35 µM (inactive)
4,O=C(NCc1ccccc1Cl)c1cccc2c1C(=O)c1ccc(-c3ccc(OC(F)(F)F)cc3)cc1S2(=O)=O,> 35 µM (inactive)
5,CN(C)C/C=C(\c1ccc(Br)cc1)c1cccnc1,> 35 µM (inactive)
6,C#CC(=O)N(c1cc(OC)ccc1OC)C(C(=O)NC1CCCC1)c1cccs1 (centres undefined),> 35 µM (inactive)
7,Cc1cc(C)cc(NC(=O)/C(C#N)=C/c2cn(CC(=O)NCc3ccco3)c3ccccc23)c1,6.71 µM
8,CC1=CC(=O)C(C(C)C)=C/C1=N/OS(=O)(=O)c1ccccc1,7.41 µM
9,O=C(NCCc1ccccc1)C(c1cccs1)N(C(=O)CCl)c1ccc(Cl)cc1 (centres undefined),6.03 µM
10,Oc1[nH]c2ccc(Br)cc2c1N=NC(=S)Nc1ccc(F)cc1,> 35 µM (inactive)
11,COc1ccc(C(=O)/C=C/C(=O)N(CC(=O)NC2CCCCC2)Cc2cccs2)c(O)c1,> 35 µM (inactive)
12,O=[N+]([O-])/C=C/c1cn(Cc2ccc(Cl)cc2)c2ccccc12,20.7 µM
13,CCc1ccccc1NC(=O)C(CC)Sc1nc2cc3c(cc2c(=O)n1Cc1ccco1)OCO3 (centres undefined),> 35 µM (inactive)
14,Cc1ccc(S(=O)(=O)N(C)Cc2ccc(C(=O)N/N=C/c3ccc(OC(F)F)cc3)cc2)cc1,> 35 µM (inactive)
15,COc1ccccc1C(=O)Nc1ccnn1C1CCN(Cc2cn(C)c3ccccc23)CC1,> 35 µM (inactive)
16,COCc1cc(C)nc(SCC(=O)Nc2nc(C)cs2)c1C#N,> 35 µM (inactive)
17,COc1ccc(NC(=O)CSc2nc3ccc(Nc4nc(N5CCOCC5)nc(N5CCOCC5)n4)cc3s2)cc1,> 35 µM (inactive)
18,Cn1c(=NC(=O)CCl)sc2ccccc21,> 35 µM (inactive)
19,COc1ccc(-c2ccc3c(c2)S(=O)(=O)c2cccc(C(=O)NCCOc4ccccc4)c2C3=O)cc1OC,> 35 µM (inactive)
20,COc1ccc(C[C@H]2NC[C@H](O)[C@H]2OC(C)=O)cc1,> 35 µM (inactive)
